Tests used:
[1] = Antiviral activity against Human respiratory syncytial virus A strain Long infected in human Hep2 cells assessed as reduction in virus induced cytopathic effect in presence of 10% FBS after 5 days by CCK-8 assay; assay type: functional, cell-based; settings: HEp-2, 120 h
How it was run: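 HEp-2 cells seeded at 6000/well and infected the next day at MOI 0.02, a dose that gives about 90% CPE by day 5. Serial compound dilutions were present throughout, in standard medium with 10% FBS. Viability was read by CCK-8 at day 5, and EC50 is the concentration that cuts CPE by 50%.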

[2] = Cytotoxicity against human Hep2 cells assessed as reduction in cell viability after 5 days by CCK-8 assay; assay type: cell-based; settings: HEp-2 cells
How it was run: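 Uninfected HEp-2 cells (6000/well) were incubated 5 days with serially diluted compound. Viability was read by CCK-8, and CC50 is the concentration toxic to 50% of cells.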

[3] = Therapeutic index, ratio of CC50 of human Hep2 cells to EC50 for antiviral activity against human respiratory syncytial virus long strain infected in human Hep2 cells after 5 days by CCK-8 assay; assay type: toxicity, cell-based; settings: HEp-2 cells, read-out: Ratio CC50/EC50
How it was run: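 TI is CC50 over EC50. CC50 comes from uninfected HEp-2 cells; EC50 from 50% reduction of RSV Long CPE in HEp-2 cells (MOI 0.02, 5 days). Both were read by CCK-8 viability.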

[4] = Half-life in Wistar-Han rat at 2 mg/kg, iv administered as single dose and measured up to 24 hrs by LC/MS/MS analysis; assay type: ADME, organism-based; settings: in vivo
How it was run: (§1)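 Male Wistar-Han rats, single dose, 2 mg/kg iv and 10 mg/kg po, run by standard procedures.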

[5] = AUC (0 to 24 hrs) in Wistar-Han rat at 10 mg/kg, po administered as single dose via gavage and measured up to 24 hrs by LC/MS/MS analysis; assay type: ADME, organism-based; parameters: dose 10 mg/kg, time < 24 hr, route oral; settings: in vivo
How it was run: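 Single-dose PK in male Wistar-Han rats at 2 mg/kg iv or 10 mg/kg po, as a solution in 5% DMSO, 40% PEG400 and 55% 0.9% sodium chloride.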

[6] = Plasma clearance in Wistar-Han rat at 2 mg/kg, iv or 10 mg/kg, po administered as single dose via gavage and measured up to 24 hrs by LC/MS/MS analysis; assay type: ADME, organism-based; how it was run: as §1
[7] = Oral bioavailability in Wistar-Han rat at 10 mg/kg administered as single dose via gavage and measured up to 24 hrs by LC/MS/MS analysis; assay type: ADME, organism-based; settings: in vivo; how it was run: as §1
[8] = Volume of distribution at steady state in Wistar-Han rat at 2 mg/kg, iv or 10 mg/kg, po administered as single dose via gavage and measured up to 24 hrs by LC/MS/MS analysis; assay type: ADME, organism-based; settings: in vivo, read-out: Vdss; how it was run: as §1

| Compound | EC50 [1] | CC50 at 120 h [2] | selectivity ratio at 120 h [3] | half-life [4] | AUC(0-t) at 24 h [5] | clearance [6] | bioavailability [7] | Vd [8] |
| --- | --- | --- | --- | --- | --- | --- | --- | --- |
| NC1(CNc2cc(N3CCS(=O)(=O)c4ccccc4C3)nc3ccc(Cl)cc23)COC1 | 34 nM | 87000 nM | 2560 |  |  |  |  |  |
| Cc1ccc2nc(N3CCS(=O)(=O)c4cc(F)ccc4C3)cc(NCC3(N)COC3)c2c1 | 10 nM | 79000 nM | 7900 |  |  |  |  |  |
| Cc1ccc2nc(N3CCS(=O)(=O)c4ccccc4C3)cc(NCC3(N)COC3)c2c1 | 2 nM | > 100000 nM | > 50000 | 1.7 h | 442 ng·h/mL | 51 mL/min/kg | 13% | 4.1 L/kg |
| Cc1ccc2nc(N3CCS(=O)(=O)c4ccccc4C3)nc(NCC3(N)CCC3)c2c1 | 100 nM | 21000 nM | 210 |  |  |  |  |  |
| Cc1ccc2c(c1)S(=O)(=O)CCN(c1cc(NCC3(N)COC3)c3ccccc3n1)C2 | 74 nM | 95000 nM | 1280 |  |  |  |  |  |
| NC1(CNc2cc(N3CCS(=O)(=O)c4ccccc4C3)nc3ccc(CO)cc23)COC1 | 2 nM | > 100000 nM | > 50000 |  |  |  |  |  |
| COc1ccc2c(c1)S(=O)(=O)CCN(c1cc(NCC3(N)COC3)c3ccccc3n1)C2 | 8 nM | > 100000 nM | > 12500 |  |  |  |  |  |
| Cc1cc2c(NCC3(N)COC3)cc(N3CCS(=O)(=O)c4ccccc4C3)nc2c(F)c1F | 510 nM | 53000 nM | 104 |  |  |  |  |  |
| Cc1ccc2cc(N3CCS(=O)(=O)c4ccccc4C3)nc(NCC3(N)COC3)c2c1 | 220 nM | 81000 nM | 370 |  |  |  |  |  |
| Cc1cc2c(NCC3(N)COC3)cc(N3CCS(=O)(=O)c4ccccc4C3)nc2cc1F | 21 nM | 64000 nM | 3050 |  |  |  |  |  |
| Cc1ccc2nc(N3CCS(=O)(=O)c4ccc(O)cc4C3)cc(NCC3(N)COC3)c2c1 | 0.8 nM | > 100000 nM | > 125000 |  |  |  |  |  |
| Cc1ccc2nc(N3CCS(=O)(=O)c4ccccc4C3)nc(NCC(C)(C)N)c2c1 | 16 nM | 20000 nM | 1250 |  |  |  |  |  |
| COc1ccc2c(c1)S(=O)(=O)CCN(c1cc(NCC3(N)COC3)c3cc(C)ccc3n1)C2 | 1 nM | 92000 nM | 92000 |  |  |  |  |  |
| Cc1ccc2nc(N3CCS(=O)(=O)c4ccc(F)cc4C3)cc(NCC3(N)COC3)c2c1 | 72 nM | 93000 nM | 1290 |  |  |  |  |  |
| CC(C)(O)c1ccc2nc(N3CCS(=O)(=O)c4ccccc4C3)cc(NCC3(N)COC3)c2c1 | > 100000 nM | > 100000 nM | < 1 |  |  |  |  |  |
| COc1cccc2c1S(=O)(=O)CCN(c1cc(NCC3(N)COC3)c3cc(C)ccc3n1)C2 | 350 nM | > 100000 nM | > 286 |  |  |  |  |  |
| NC1(CNc2cc(N3CCS(=O)(=O)c4ccccc4C3)cc3ccccc23)COC1 | > 31600 nM | 71000 nM | < 2 |  |  |  |  |  |
| COc1ccc2c(c1)CN(c1cc(NCC3(N)COC3)c3cc(C)ccc3n1)CCS2(=O)=O | 3 nM | 90000 nM | 30000 |  |  |  |  |  |
| Cc1ccc2nc(N3CCS(=O)(=O)c4cc(Cl)ccc4C3)cc(NCC3(N)COC3)c2c1 | 27 nM | 15000 nM | 560 |  |  |  |  |  |
| Cc1ccc2nc(N3CCS(=O)(=O)c4ccccc4C3)nc(NCC3(N)CC3)c2c1 | 4 nM | 13000 nM | 3250 |  |  |  |  |  |
| NC1(CNc2nc(N3CCS(=O)(=O)c4ccccc4C3)nc3ccccc23)COC1 | 20 nM | > 100000 nM | > 5000 |  |  |  |  |  |
| NC1(CNc2cc(N3CCS(=O)(=O)c4ccccc4C3)nc3ccncc23)COC1 | 12 nM | 99000 nM | 8250 |  |  |  |  |  |
| Cc1ccc2nc(N3CCS(=O)(=O)c4c(F)cccc4C3)cc(NCC3(N)COC3)c2c1 | 3 nM | 35000 nM | 11700 |  |  |  |  |  |
| Cc1ccc2nc(N3CCS(=O)(=O)c4ccccc4C3)cc(NCC3(N)COC3)c2c1F | 23 nM | 93000 nM | 4040 |  |  |  |  |  |
| Cc1ccc2c(c1)S(=O)(=O)CCN(c1cc(NCC3(N)COC3)c3cc(C)ccc3n1)C2 | 5 nM | 91000 nM | 18200 |  |  |  |  |  |

— ChEMBL document CHEMBL4364260, “Discovery of Ziresovir as a Potent, Selective, and Orally Bioavailable Respiratory Syncytial Virus Fusion Protein Inhibitor” (J Med Chem, 2019)
